From ChEMBL document CHEMBL1909619, “Synthesis and Toll-like receptor 4 (TLR4) activity of phosphatidylinositol dimannoside analogues” (J Med Chem, 2011)
Calls of active or inactive are those of the source. No cut-off for these calls is given here.

What was measured:
[1] = Cytotoxicity against mouse peritoneal macrophages assessed as cell viability by trypan blue exclusion assay; type: cell-based; conditions: peritoneal macrophage cell
Outline: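 Thioglycollate-elicited mouse peritoneal macrophages were plated at 2×10^5 cells/well in supplemented RPMI-1640. They were exposed to compound, with or without 10 ng/ml LPS, for 18 h at 37°C, 5% CO2. Viability was then scored by trypan blue exclusion.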

[2] = biological target: T1, Toll-like receptor 4 (Mus musculus) (UniProt Q9QUK6); experiment: Agonist activity at TLR4 in thioglycollate-elicited mouse peritoneal macrophages assessed as induction of IL-6 production in after 18 hrs by ELISA; type: functional
T1 sequence (whole entry): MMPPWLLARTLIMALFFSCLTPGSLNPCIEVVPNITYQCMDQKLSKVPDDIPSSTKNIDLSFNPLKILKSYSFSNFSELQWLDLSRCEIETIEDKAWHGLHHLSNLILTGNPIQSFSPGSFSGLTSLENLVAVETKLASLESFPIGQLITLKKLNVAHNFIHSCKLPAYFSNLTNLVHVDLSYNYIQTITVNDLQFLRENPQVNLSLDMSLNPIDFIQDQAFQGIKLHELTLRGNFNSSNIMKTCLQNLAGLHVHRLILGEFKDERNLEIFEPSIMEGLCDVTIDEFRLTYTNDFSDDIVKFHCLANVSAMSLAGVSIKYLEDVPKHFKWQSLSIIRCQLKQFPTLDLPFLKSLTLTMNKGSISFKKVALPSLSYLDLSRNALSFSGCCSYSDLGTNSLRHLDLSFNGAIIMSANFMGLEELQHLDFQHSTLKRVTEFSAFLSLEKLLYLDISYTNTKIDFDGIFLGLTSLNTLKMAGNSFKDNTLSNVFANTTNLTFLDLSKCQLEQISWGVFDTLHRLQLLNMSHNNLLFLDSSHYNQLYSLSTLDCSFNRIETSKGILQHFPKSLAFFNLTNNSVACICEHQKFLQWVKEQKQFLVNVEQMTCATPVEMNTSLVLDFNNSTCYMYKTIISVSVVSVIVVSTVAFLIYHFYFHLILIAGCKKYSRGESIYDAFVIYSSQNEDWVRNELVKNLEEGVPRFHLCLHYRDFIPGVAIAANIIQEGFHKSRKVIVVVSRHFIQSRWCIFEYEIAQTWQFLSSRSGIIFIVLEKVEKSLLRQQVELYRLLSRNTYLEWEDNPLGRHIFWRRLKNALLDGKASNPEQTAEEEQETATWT
Outline: (§1)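 Thioglycollate-elicited mouse peritoneal macrophages were plated at 2×10^5 cells/well in RPMI-1640 with 10% fetal calf serum and penicillin-streptomycin. They were incubated 18 h at 37°C, 5% CO2 with compound, with or without 10 ng/ml LPS. IL-6 in the supernatant was measured by ELISA. Data are representative of at least two replicate experiments, and significance was tested by ANOVA.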

Toll-like receptor 4 = biological target: T2, Toll-like receptor 4 (Mus musculus, UniProt Q9QUK6); experiment: (§2) Inhibition of LPS-induced TLR4 activation in thioglycollate-elicited mouse peritoneal macrophages assessed as inhibition of IL-6 production after 18 hrs by ELISA; outline: as §1
T2 sequence (Q9QUK6 whole entry): T1 sequence (whole entry)

[3] = biological target: T1, Toll-like receptor 4 (Mus musculus); experiment: as §2; outline: as §1
Sf9 [4] = experiment: Competitive binding affinity at MD1 transfected in Sf9 insect cells after 1 hr by native PAGE in presence of LPS; type: cell-based
Outline: (§3)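 MD-1 was expressed by baculovirus and purified by Ni-NTA affinity, anion exchange and gel filtration. It was combined with compound and then LPS in 20 mM Hepes pH 7.4/150 mM NaCl. After 1 h at room temperature, the mixture was analysed by native PAGE on a 4–20% gradient gel at pH 8.8.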

[5] = biological target: Toll-like receptor 4 (Homo sapiens) (UniProt O00206); experiment: Partial agonist activity at TLR4 transfected in Sf9 insect cells assessed as inhibition of LPS-mediated sTLR4/MD2 homodimerization after 1 hr by native PAGE; type: functional, cell-based
Outline: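 The sTLR4 ectodomain/MD-2 complex was co-expressed in Hi5 insect cells from baculovirus made in SF9 cells. It was purified by Ni-NTA and Strep-Tactin affinity, tag removal with thrombin, and size exclusion. After 1 h at room temperature, the mixture was resolved by native PAGE on a 4–20% gel at pH 8.8.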

Sf9 [6] = experiment: Binding affinity at MD1 transfected in Sf9 insect cells after 1 hr by native PAGE; type: cell-based; outline: as §3
Macrophage = experiment: Induction of IL-6 production in TLR4-deficient mouse macrophages; type: functional, cell-based
[7] = biological target: T1, Toll-like receptor 4 (Mus musculus); experiment: Enhancement of LPS-induced TLR4 activation in mouse peritoneal macrophages assessed as IL-6 production at 0.6 to 19.2 uM after 18 hrs by ELISA; outline: as §1

Toll-like receptor 4 (Homo sapiens), sequence (O00206 whole entry, the tested form may be a part): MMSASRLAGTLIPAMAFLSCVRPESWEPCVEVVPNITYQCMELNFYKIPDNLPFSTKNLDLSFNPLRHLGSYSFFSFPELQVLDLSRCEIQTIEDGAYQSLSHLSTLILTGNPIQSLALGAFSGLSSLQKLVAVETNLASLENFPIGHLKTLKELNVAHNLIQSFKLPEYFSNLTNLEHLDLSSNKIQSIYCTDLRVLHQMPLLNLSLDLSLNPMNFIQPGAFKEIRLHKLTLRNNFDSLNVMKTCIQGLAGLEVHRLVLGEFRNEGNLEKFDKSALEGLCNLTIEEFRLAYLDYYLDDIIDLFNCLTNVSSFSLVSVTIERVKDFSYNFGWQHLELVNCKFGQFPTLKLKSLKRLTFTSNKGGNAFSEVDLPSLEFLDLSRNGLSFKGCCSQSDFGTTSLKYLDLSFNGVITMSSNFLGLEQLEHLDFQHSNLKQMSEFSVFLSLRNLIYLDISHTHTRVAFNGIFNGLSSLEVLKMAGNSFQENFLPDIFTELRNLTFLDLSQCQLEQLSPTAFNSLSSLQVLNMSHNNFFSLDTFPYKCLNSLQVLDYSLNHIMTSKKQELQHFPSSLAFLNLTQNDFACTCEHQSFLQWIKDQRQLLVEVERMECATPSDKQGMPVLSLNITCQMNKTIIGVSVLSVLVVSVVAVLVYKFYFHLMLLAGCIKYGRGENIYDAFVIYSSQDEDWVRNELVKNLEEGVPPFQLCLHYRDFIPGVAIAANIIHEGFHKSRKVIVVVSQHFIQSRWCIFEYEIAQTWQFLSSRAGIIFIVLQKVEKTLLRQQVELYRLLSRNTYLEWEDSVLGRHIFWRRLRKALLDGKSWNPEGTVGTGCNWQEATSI

| SMILES | Activity [1] | Activity [2] [pg/mL] | IC50 (Toll-like receptor 4) [µM] | inhibition [3] | Activity (Sf9 [4]) | Activity [5] | Activity (Sf9 [6]) | Activity (Macrophage) | Activity [7] |
| --- | --- | --- | --- | --- | --- | --- | --- | --- | --- |
| CCCCCCCCCCCCCCCCO[C@H](COC(=O)CCCCCCCCCCCCCCC)COP(=O)(O)OC(CO[C@H]1O[C@H](CO)[C@@H](O)[C@H](O)[C@@H]1O)CO[C@H]1O[C@H](CO)[C@@H](O)[C@H](O)[C@@H]1O | Non-toxic | 923 | 42.8 | – | – | – | – | – | – |
| CCCCCCCCCCCCCCCCO[C@H](COC(=O)CCCCCCCCCCCCCCC)COP(=O)(O)O[C@@H]1[C@H](O[C@H]2O[C@H](CO)[C@@H](O)[C@H](O)[C@@H]2O)[C@H](O)[C@@H](O)[C@H](O)[C@H]1O[C@H]1O[C@H](CO)[C@@H](O)[C@H](O)[C@@H]1O | Non-toxic | 1460 | 30.3 | Dose-dependent effect | – | – | – | – | – |
| CCCCCCCCCCCCCCCC(=O)OC[C@H](COP(=O)(O)O[C@@H]1[C@H](O[C@H]2O[C@H](CO)[C@@H](O)[C@H](O)[C@@H]2O)[C@H](O)[C@@H](O)[C@H](O)[C@H]1O[C@H]1O[C@H](CO)[C@@H](O)[C@H](O)[C@@H]1O)OC(=O)CCCCCCCCCCCCCCC | Non-toxic | 817 | 40.2 | – | Dose-dependent effect | Active | Active | inactive | – |
| CCCCCCCCCCCCCCCC(=O)OC[C@H](COP(=O)(O)OC(CO[C@H]1O[C@H](CO)[C@@H](O)[C@H](O)[C@@H]1O)CO[C@H]1O[C@H](CO)[C@@H](O)[C@H](O)[C@@H]1O)OC(=O)CCCCCCCCCCCCCCC | Non-toxic | 143 | 12.9 | – | – | – | – | – | – |
| CCCCCCCCCCCCCCCC(=O)N[C@H](COC(=O)CCCCCCCCCCCCCCC)COP(=O)(O)O[C@@H]1[C@H](O[C@H]2O[C@H](CO)[C@@H](O)[C@H](O)[C@@H]2O)[C@H](O)[C@@H](O)[C@H](O)[C@H]1O[C@H]1O[C@H](CO)[C@@H](O)[C@H](O)[C@@H]1O | Non-toxic | 664 | 22.7 | – | – | – | – | – | – |
| CCCCCCCCCCCCCCCCOC[C@H](COP(=O)(O)O[C@@H]1[C@H](O[C@H]2O[C@H](CO)[C@@H](O)[C@H](O)[C@@H]2O)[C@H](O)[C@@H](O)[C@H](O)[C@H]1O[C@H]1O[C@H](CO)[C@@H](O)[C@H](O)[C@@H]1O)OC(=O)CCCCCCCCCCCCCCC | Non-toxic | 1130 | 28.8 | – | – | – | – | – | – |
| CCCCCCCCCCCCCCCCO[C@H](COC(=O)CCCCCCCCCCCCCCC)COP(=O)(O)O[C@@H]1[C@H](O[C@H]2O[C@H](COC(=O)CCCCCCCCCCCCCCC)[C@@H](O)[C@H](O)[C@@H]2O)[C@H](O)[C@@H](O)[C@H](O)[C@H]1O[C@H]1O[C@H](CO)[C@@H](O)[C@H](O)[C@@H]1O | Non-toxic | 275 | – | – | – | – | – | – | Active |
| CCCCCCCCCCCCCCCCOC[C@H](COP(=O)(O)O[C@@H]1[C@H](O[C@H]2O[C@H](CO)[C@@H](O)[C@H](O)[C@@H]2O)[C@H](O)[C@@H](O)[C@H](O)[C@H]1O[C@H]1O[C@H](CO)[C@@H](O)[C@H](O)[C@@H]1O)OCCCCCCCCCCCCCCCC | Non-toxic | 494 | 23.3 | – | – | – | – | – | – |
